Laboratory results taken from ChEMBL document CHEMBL1146900, “New opioid designed multiple ligand from Dmt-Tic and morphinan pharmacophores” (J Med Chem, 2006).
The source made the active and inactive calls. The rule behind the calls is not given here. Non-standard residues stand in square brackets, D forms with d. Residues, ends and D or L forms follow the SMILES beside them. Dmt = Cc1cc(O)cc(C)c1C[C@H](N)C(=O)O; Tic = O=C(O)[C@@H]1Cc2ccccc2CN1; βAla = NCCC(=O)O

Columns and labels:
[1] = biological target: T1, Delta-type opioid receptor (Homo sapiens, UniProt P41143); assay: Agonist activity at human delta opioid receptor expressed in CHO cells assessed as stimulation of [35S]GTP-gamma-S binding; type: functional, cell-based
Procedure, shortened: (§1)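 Membranes from CHO cells stably expressing only the human μ, δ or κ opioid receptor were incubated with various concentrations of compound, and stimulation of [35S]GTPγS binding was measured. Emax is the maximal percent stimulation. EC50 is the concentration giving 50% of Emax. EC50 was not calculated when Emax was 30% or lower.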

[2] = biological target: T2, Kappa-type opioid receptor (Homo sapiens, UniProt P41145); assay: Inhibition of [3H]U-69593 binding to human kappa opioid receptor expressed in CHO cells at 10 uM; type: cell-based
[3] = biological target: T3, Mu-type opioid receptor (Homo sapiens, UniProt P35372); assay: Agonist activity at human mu opioid receptor expressed in CHO cells assessed as stimulation of [35S]GTP-gamma-S binding; type: functional, cell-based; procedure, shortened: as §1
[4] = biological target: T2, Kappa-type opioid receptor; assay: Antagonist activity against human kappa opioid receptor expressed in CHO cells assessed as inhibition of U50488-stimulated [35S]GTPgammaS binding; type: functional, cell-based
Procedure, shortened: (§2)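 CHO membranes stably expressing a single human opioid receptor were incubated with agonist plus varying compound concentrations, and [35S]GTPγS binding was measured. Agonists: μ, DAMGO 200 nM; δ, SNC-80 100 nM; κ, U50,488 100 nM. Imax is the maximal percent inhibition of agonist-stimulated binding.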

[5] = biological target: T2, Kappa-type opioid receptor; assay: Agonist activity at human kappa opioid receptor expressed in CHO cells assessed as stimulation of [35S]GTPgammaS binding; type: functional, cell-based; procedure, shortened: as §1
[6] = biological target: T3, Mu-type opioid receptor; assay: Antagonist activity against human mu opioid receptor expressed in CHO cells assessed as inhibition of DAMGO-stimulated [35S]GTP-gamma-S binding; type: functional, cell-based; procedure, shortened: as §2
[7] = biological target: T1, Delta-type opioid receptor; assay: Displacement of [3H]naltrindole from human delta opioid receptor expressed in CHO cells; type: cell-based
[8] = biological target: T3, Mu-type opioid receptor; assay: Displacement of [3H]DAMGO from human mu opioid receptor expressed in CHO cells; type: cell-based
Procedure, shortened: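 Competition binding run on membranes prepared from CHO cells that stably express the human mu receptor.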

[9] = biological target: T1, Delta-type opioid receptor; assay: Antagonist activity against human delta opioid receptor expressed in CHO cells assessed as inhibition of SNC80-stimulated [35S]GTP-gamma-S binding; type: functional, cell-based; procedure, shortened: as §2
[10] = biological target: T2, Kappa-type opioid receptor; assay: Displacement of [3H]U-69593 from human kappa opioid receptor expressed in CHO cells; type: cell-based
[11] = biological target: Opioid receptors; mu & delta (Homo sapiens) (UniProt P41143+P35372); assay: Selectivity for delta opioid receptor over mu opioid receptor; type: protein assay
Procedure, shortened: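 Competition binding to membranes of CHO cells stably expressing human μ or δ opioid receptors, each receptor in separate membranes. Selectivity comes from comparing the affinities at the two receptors.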

T1 sequence (P41143 whole entry): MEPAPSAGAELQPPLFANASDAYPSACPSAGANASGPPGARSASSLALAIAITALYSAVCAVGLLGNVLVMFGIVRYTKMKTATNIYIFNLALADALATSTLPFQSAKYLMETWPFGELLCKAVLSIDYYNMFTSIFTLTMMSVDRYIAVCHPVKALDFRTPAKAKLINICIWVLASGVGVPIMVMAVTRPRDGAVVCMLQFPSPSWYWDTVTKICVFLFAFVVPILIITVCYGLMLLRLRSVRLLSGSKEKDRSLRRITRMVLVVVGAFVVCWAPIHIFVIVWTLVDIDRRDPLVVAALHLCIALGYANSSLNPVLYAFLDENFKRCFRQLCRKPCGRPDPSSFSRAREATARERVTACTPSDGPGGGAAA
T3 sequence (P35372 whole entry): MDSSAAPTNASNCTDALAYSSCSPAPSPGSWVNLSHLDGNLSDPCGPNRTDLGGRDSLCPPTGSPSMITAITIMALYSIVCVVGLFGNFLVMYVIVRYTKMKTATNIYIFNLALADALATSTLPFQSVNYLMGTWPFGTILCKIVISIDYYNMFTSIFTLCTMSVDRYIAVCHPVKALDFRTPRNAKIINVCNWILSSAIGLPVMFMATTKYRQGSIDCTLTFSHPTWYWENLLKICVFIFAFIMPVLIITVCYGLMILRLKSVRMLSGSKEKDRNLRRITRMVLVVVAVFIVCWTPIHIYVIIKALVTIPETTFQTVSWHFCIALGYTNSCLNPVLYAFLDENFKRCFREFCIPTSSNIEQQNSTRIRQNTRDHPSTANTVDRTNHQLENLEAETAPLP
T2 sequence (P41145 whole entry): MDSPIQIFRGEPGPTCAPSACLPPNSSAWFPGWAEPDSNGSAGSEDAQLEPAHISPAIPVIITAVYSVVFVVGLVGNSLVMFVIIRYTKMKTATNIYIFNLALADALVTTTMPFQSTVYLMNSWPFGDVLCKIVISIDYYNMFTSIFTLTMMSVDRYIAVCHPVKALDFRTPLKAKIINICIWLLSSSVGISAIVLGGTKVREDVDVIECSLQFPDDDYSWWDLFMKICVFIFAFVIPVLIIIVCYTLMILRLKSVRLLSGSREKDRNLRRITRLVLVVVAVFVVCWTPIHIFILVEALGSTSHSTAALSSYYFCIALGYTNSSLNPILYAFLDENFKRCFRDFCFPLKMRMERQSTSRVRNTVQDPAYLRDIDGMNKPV
Sequence of Opioid receptors; mu & delta (Homo sapiens) (P35372 whole entry, looked up): as the sequence (P35372 whole entry) above
Sequence of Opioid receptors; mu & delta (Homo sapiens) (P41143 whole entry, looked up): as the sequence (P41143 whole entry) above

Compound | EC50 [1] [nM] | Emax [1] [%] | Ki [2] [nM] | EC50 [3] [nM] | Emax [3] [%] | Activity [4] | EC50 [5] [nM] | Emax [5] [%] | IC50 [6] [nM] | Imax [6] [%] | Ki [7] [nM] | Ki [8] [nM] | IC50 [9] [nM] | Imax [9] [%] | Ki [10] [nM] | Activity [1] | inhibition [2] [%] | IC50 [4] | Imax [4] | Ratio Ki [11]
Cc1cc(O)cc(C)c1C[C@H](N)C(=O)N1Cc2ccccc2C[C@H]1C(=O)NCCC(=O)Oc1ccc2c(c1)[C@@]13CCCC[C@H]1[C@@H](C2)N(CC1CCC1)CC3 | 2.8 | 18 | 0.28 | 8.9 | 79 | inactive | 6 | 130 | 97 | 47 | 1.5 | 0.69 | 3.9 | 84 | 0.28 |  |  |  |  | 
Cc1cc(O)cc(C)c1C[C@H](N)C(=O)N1Cc2ccccc2C[C@H]1C(=O)NCCC(=O)O (H-[Dmt]-[Tic]-[βAla]-OH) |  | 0.95 |  |  |  |  |  |  |  |  | 4.2 |  | 10 | 93 |  | inactive | 62 | Not Active | inactive | 262
